Bioassay records from PubChem BioAssay.
Rows were chosen to be rich in hits. Some 1.9% of all compounds tested hit in one or more screens of this group.
TbMetRS inhib: T. brucei MetRS inhibitors, primary screen, biochemical, luminescence; 0.4% of 360,000 active; inhibition, % at 11.9 µM; AID 624268, 2012; methionyl-tRNA synthetase (Trypanosoma brucei brucei); purified T. brucei MetRS, ATP depletion, Kinase-Glo luminescence;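 active = inhibition above a per-plate cutoff of the control wells' mean inhibition plus 3 SD, cut at about 5.5% in these data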;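 note: 0% = DMSO wells median and 100% = median of wells with control inhibitor compound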
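Dosing: 11.9 µM compound single dose, 0.9% DMSO; Assay system: purified T. brucei MetRS enzyme; Measured by: Kinase-Glo luciferase luminescence reporting remaining unconsumed ATP; Schedule: 15 min plus 2 h at 25 °C.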
HGIII-sPLA2 inh: human group III sPLA2 inhibitors, primary screen, biochemical, QFRET, BODIPY PC-A2 liposome substrate. Group 3 secretory phospholipase A2 (Homo sapiens), Q9NZ20. QFRET BODIPY PC-A2 liposome hydrolysis, fluorescence. inhibition, % at 12.2 µM. 0.56% of 370,000 active;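 active = inhibition above mean plus 3 SD of compounds lying within the high and low control bounds, cut at about 19% in these data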;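 note: 0% = median of test compound wells and 100% = no enzyme DMSO wells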
PLC-beta3 inh: human PLC-beta3 inhibitors, primary screen, biochemical, fluorescence | 1-phosphatidylinositol 4,5-bisphosphate phosphodiesterase beta-3 (Homo sapiens), Q01970 | AID 720704, 2013 | Purified PLC-beta3, fluorogenic substrate | inhibition, % at 12.2 µM | 0.18% of 370,000 active; in the data active = inhibition above about 11%;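 note: 0% = median of compound wells on plate and 100% = full blocker control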
Target sequence (Q01970 whole entry, looked up): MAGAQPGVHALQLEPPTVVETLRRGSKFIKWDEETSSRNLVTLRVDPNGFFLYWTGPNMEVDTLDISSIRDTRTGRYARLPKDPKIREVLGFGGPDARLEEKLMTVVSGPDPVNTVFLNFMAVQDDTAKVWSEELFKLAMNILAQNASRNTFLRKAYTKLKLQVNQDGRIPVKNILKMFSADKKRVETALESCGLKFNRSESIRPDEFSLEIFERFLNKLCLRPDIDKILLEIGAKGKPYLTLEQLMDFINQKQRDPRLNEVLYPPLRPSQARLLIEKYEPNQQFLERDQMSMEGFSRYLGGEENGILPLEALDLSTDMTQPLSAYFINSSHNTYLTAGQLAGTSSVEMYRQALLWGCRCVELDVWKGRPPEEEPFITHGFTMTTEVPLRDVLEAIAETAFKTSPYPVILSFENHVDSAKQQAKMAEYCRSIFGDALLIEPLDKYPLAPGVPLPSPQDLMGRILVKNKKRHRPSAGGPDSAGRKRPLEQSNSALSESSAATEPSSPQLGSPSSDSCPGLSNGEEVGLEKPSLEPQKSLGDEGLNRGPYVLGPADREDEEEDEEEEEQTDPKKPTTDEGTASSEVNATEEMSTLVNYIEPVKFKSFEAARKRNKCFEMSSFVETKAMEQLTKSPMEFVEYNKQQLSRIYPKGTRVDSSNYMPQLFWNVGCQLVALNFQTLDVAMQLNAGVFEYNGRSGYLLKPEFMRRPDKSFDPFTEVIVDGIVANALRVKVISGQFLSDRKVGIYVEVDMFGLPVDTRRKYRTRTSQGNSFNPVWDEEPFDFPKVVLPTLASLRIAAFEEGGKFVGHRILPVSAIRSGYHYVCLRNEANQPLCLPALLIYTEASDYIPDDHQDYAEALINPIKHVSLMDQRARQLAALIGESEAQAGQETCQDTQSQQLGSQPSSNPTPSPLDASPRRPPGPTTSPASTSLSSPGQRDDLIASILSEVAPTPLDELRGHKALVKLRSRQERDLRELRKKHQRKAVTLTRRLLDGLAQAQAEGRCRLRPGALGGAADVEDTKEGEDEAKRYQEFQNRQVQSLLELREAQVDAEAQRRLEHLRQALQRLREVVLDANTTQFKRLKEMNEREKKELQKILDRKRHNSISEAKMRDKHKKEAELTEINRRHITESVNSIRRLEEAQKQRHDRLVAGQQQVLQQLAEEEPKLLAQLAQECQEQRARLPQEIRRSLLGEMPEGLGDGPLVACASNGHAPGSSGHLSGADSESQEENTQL
PLCg1 inh: PLC-gamma1 enzyme inhibitors, primary screen, biochemical, fluorescence, purified enzyme; fluorogenic substrate; inhibition, % at 12.2 µM; 0.84% of 370,000 active; in the data active = inhibition above about 9.5%
TbMetRS confirm: T. brucei MetRS inhibitors, confirmation, biochemical, luminescence. shares compounds with TbMetRS inhib. T. brucei MetRS enzyme, luminescence (ATP depletion). inhibition, % at 11.9 µM. 93% of 1,400 active. AID 624412, 2012; in the data active = inhibition above about 7%
Jurkat cytotox: Jurkat T cell cytotoxicity, cytotoxicity control for T. brucei MetRS inhibitor project, luminescence, high throughput; shares compounds with TbMetRS inhib; Jurkat cells viability, ATP luminescence; inhibition, % at 8.3 µM; 12% of 1,400 active; AID 624413, 2012; in the data active = inhibition above about 15%;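 note: 0% = vehicle and 100% = reference inhibitor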
TbMetRS FP orth: T. brucei MetRS inhibitors, orthogonal assay for T. brucei MetRS inhibitor project, biochemical, fluorescence polarization; shares compounds with TbMetRS inhib; purified T. brucei MetRS; inhibition, % at 11.9 µM; 44% of 1,400 active; in the data active = inhibition above about 17%;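 note: 0% = vehicle wells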
An asterisk follows results filed as active; x = no result shown.

SMILES | TbMetRS inhib | HGIII-sPLA2 inh | PLC-beta3 inh | PLCg1 inh | TbMetRS confirm | Jurkat cytotox | TbMetRS FP orth
O=S1(=O)C=CCN1Cc1cn(Cc2cccc(Cl)c2)nn1 | x | 0.1 | 4.9 | -1.4 | x | x | x
O=[N+]([O-])c1cc([N+](=O)[O-])c(Oc2cccc3ccccc23)cc1NN1CCCCC1 | -0.2 | 9.1 | 2.1 | 6.4 | x | x | x
CCCCc1n[nH]c(=S)n1Cc1ccccc1 | -0.8 | 8.8 | 3.2 | -1.1 | x | x | x
Cc1ccc(NC(=O)C=NOCC(=O)Nc2cc(C)cc(C)c2)cc1 | 24.0* | -22.8 | -0.3 | 0.3 | 58.2* | -3.7 | 40.7*
COc1ccc(-c2cc(=O)n(CCC#N)[nH]2)cc1 | 16.0* | -0.9 | -45.1 | -32.4 | 2.4 | 1.6 | 4.2
C=CCN(Cc1ccc2c(c1)OCO2)C(C#Cc1ccccc1)c1ccccc1C(F)(F)F (stereo not given) | x | 6.8 | -2.9 | -3.3 | x | x | x
Brc1ccc2[nH]c3c(NCc4ccccn4)ncnc3c2c1 | 82.6* | -7.3 | -3.8 | -0.3 | 88.1* | 2.9 | 79.0*
Cc1cc(C)c(NC(=S)NCCO)c(C)c1 | -0.2 | 3.8 | 0.4 | 3.8 | x | x | x
O=[N+]([O-])c1ccc(N/N=C/c2c[nH]c3ccccc23)cc1 | 7.5* | -42.1 | -36.0 | -24.7 | 12.3* | 20.9* | 54.8*
CCOC(=O)CN(C(=O)CSc1nnc2c(n1)[nH]c1ccccc12)c1ccccc1 | 1.0 | 1.9 | 1.0 | 0.7 | x | x | x
NC(=O)C1CCCN(C(=O)c2ccc(Cl)cc2)C1 (stereo not given) | -1.0 | 9.5 | 5.6 | 2.0 | x | x | x
CCOC(=O)CN(C(=O)CSc1nnc2c(n1)[nH]c1ccc(F)cc12)c1ccccc1 | 6.3* | -24.4 | -1.1 | -3.7 | 17.0* | 2.4 | 10.3
CC(=O)N1C[C@@H](CO)[C@@H]2C[C@H]1c1ccccc1N2C | x | 7.1 | 1.8 | 2.0 | x | x | x
COCC(=O)N(Cc1cc2cc(C)ccc2[nH]c1=O)c1cccc(C)c1C | 5.6* | 1.5 | -9.3 | 2.1 | 11.6* | -2.4 | -0.9
CSCC[C@H](NC(=O)CC(C)(C)C)c1nc2ccccc2[nH]1 | -0.9 | 4.0 | -3.4 | -2.0 | x | x | x
Clc1ccc(/C(Cc2nc3ccccc3[nH]2)=N\Nc2ccccc2)cc1 | 8.6* | 6.3 | -93.5 | -83.1 | 31.7* | 4.4 | 17.5*
O=C(c1ccncc1)N1CCN(c2ccc(F)cc2)CC1 | -0.2 | 5.3 | -1.2 | 2.2 | x | x | x
CC(CCC(C)C(C)(C)C)[C@@H]1CC[C@H]2C3C[C@H](OS(O)(=S)=S)[C@H]4C[C@H](OS(O)(=S)=S)[C@@H](OS(O)(=S)=S)C[C@]4(C)[C@H]3CC[C@]12C (stereo not given in full) (tested in a mixture with another compound) | 15.7* | x | x | x | x | x | x
CN1[C@@H](Cc2ccccc2)COc2cccc(F)c2S1(=O)=O | x | -7.6 | 3.3 | 0.2 | x | x | x
COC(=O)C1CN(Cc2ccc(F)cc2)CCS(=O)(=O)N1Cc1cn(CCOC(C)=O)nn1 (stereo not given) | x | 7.1 | 3.6 | 0.2 | x | x | x
CN(C)S(=O)(=O)c1cccc(C(=O)N2CCN(Cc3ccccc3)CC2)c1 | -0.1 | -0.3 | -4.8 | -0.1 | x | x | x
CCOC(=O)c1ccc(NC(=O)CSc2nc(SC)ns2)cc1 | -0.8 | -4.9 | 2.4 | 2.1 | x | x | x
Cc1ccc(S(=O)(=O)N2CCN(Cc3nc4ccccc4[nH]3)CC2)cc1C | 5.8* | -10.8 | -3.2 | 2.1 | 16.8* | -0.4 | 4.5
O=S(=O)(c1ccccc1F)N1CCC(c2nc3ccccc3o2)CC1 | x | -0.1 | 5.9 | 1.2 | x | x | x
COC(=O)c1cc2c(c3c4cc(C)ccc4n(S(=O)(=O)c4ccc(C)cc4)c13)C(=O)N(Cc1ccc(N(C)C)cc1)C2 | x | 3.2 | -9.1 | -8.6 | x | x | x
SMILES | TbMetRS inhib | HGIII-sPLA2 inh | PLC-beta3 inh | PLCg1 inh | TbMetRS confirm | Jurkat cytotox | TbMetRS FP orth
O=C(NCc1nc2ccccc2[nH]1)C1=C[C@@H](C2CCCCC2)C[C@@H](OCCCCO)O1 | 48.3* | -23.2 | 0.3 | 2.7 | 83.2* | -6.8 | 62.0*
COc1ccccc1NS(=O)(=O)c1cc(NC(=O)Nc2ccccc2)ccc1N1CCCCC1 | 6.2* | -34.9 | 4.9 | 3.3 | 10.8* | -0.6 | 17.1*
C[C@H]1[C@@H](OC(=O)Nc2ccccc2Cl)CC[C@@]23CCCN2C(=O)CCC[C@@H]13 | x | -3.4 | -26.3 | 1.4 | x | x | x
O=C(CNC(=O)c1cccc(OC(F)F)c1)Nc1ccc(Cl)cc1 | 51.0* | -15.0 | -4.6 | 2.2 | 69.8* | 2.4 | 31.5*
COc1ccc(C=CC(=O)c2c(N)n(C)c(=O)n(C)c2=O)cc1 | x | -4.8 | -8.5 | -5.1 | x | x | x
CCn1c(=S)[nH]c2scc(-c3cccs3)c2c1=O | -0.5 | 17.7 | -6.4 | 0.6 | x | x | x
COc1ccccc1NC(=O)c1ccc(-n2ccnc2)c([N+](=O)[O-])c1 | 8.8* | 4.3 | -8.4 | -4.8 | 26.7* | 14.9 | 22.4*
c1ccc(SCCN2CCN(c3ccccc3)CC2)cc1 | -1.8 | 1.4 | -3.7 | 10.4* | x | x | x
COc1ccc(Cn2c(C)c(CC(=O)Nc3ccc(Oc4cccnc4)c(C)c3)c3ccccc32)cc1 | x | -2.7 | -18.8 | -13.3 | x | x | x
O=C1CC2(CCN(C(=O)C(=O)c3c[nH]c4ccccc34)CC2)Oc2ccccc21 | 20.0* | -19.9 | -13.2 | -6.4 | 33.5* | -4.2 | 17.9*
C=CC[C@@H](CC(=O)N[C@H](CO)Cc1ccccc1)C(=O)N[C@H](COC(=O)[C@H](CC=C)CC(=O)OC(C)(C)C)Cc1c[nH]c2ccccc12 | -0.4 | -65.5 | 4.2 | 10.3* | x | x | x
O=C(OC12CCCN(C1)/C(=C/c1ccc(Cl)cc1)C2)c1ccccc1 (stereo not given) | x | -10.5 | 3.5 | 4.1 | x | x | x
Clc1ccc(CNc2ncnc3[nH]ncc23)cc1Cl | 7.1* | -4.4 | -1.7 | 1.3 | 28.6* | -1.5 | 17.0*
CC(C)(C)[C@H]1C=C(C(=O)NCc2nc3ccccc3[nH]2)O[C@@H](OCCCCO)C1 | 57.0* | 2.0 | 0.4 | 0.8 | 96.5* | -6.2 | 60.9*
COc1ccc(Cc2nnc(NC(=O)Nc3ccccc3)s2)cc1OC | 7.0* | -16.3 | -6.1 | 0.5 | 20.6* | 5.7 | 14.8
CCOc1ccc(NC(=O)Nc2nnc(CC(=O)NCc3ccccc3)s2)cc1 | -1.0 | -1.2 | -1.1 | -3.8 | x | x | x
CCOc1ccc(C(=O)Nc2cc(-c3nc4ccccc4[nH]3)ccc2Cl)cc1[N+](=O)[O-] | 7.7* | -17.8 | 3.5 | 2.1 | 13.6* | 5.3 | 15.3
